Assay results taken from ChEMBL document CHEMBL1129566 (J Med Chem, 1996).
Converted amounts (≈) assume the structure as drawn.

Columns and labels:
Assay type in all cases: functional
[1] = system: Staphylococcus aureus; experiment: In vitro minimum inhibitory concentration required to produce antibacterial activity against Staphylococcus aureus 887MSSA
Method in brief: (§1)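 Two-fold agar dilution on Mueller-Hinton agar. Overnight broth cultures diluted in fresh broth to […]; 10⁴ CFU/spot applied by inoculating apparatus onto plates with graded drug concentrations. Incubated 18 h at 37 °C; MIC taken as the lowest concentration giving complete growth inhibition.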

[2] = system: Enterobacter cloacae; experiment: In vitro minimum inhibitory concentration required to produce antibacterial activity against Enterobacter cloacae 908SSI; method in brief: as §1
[3] = system: Enterococcus faecalis; experiment: In vitro minimum inhibitory concentration required to produce antibacterial activity against Enterococcus faecalis ATCC 29212; method in brief: as §1
[4] = system: Streptococcus pneumoniae; experiment: Minimum inhibitory concentration for antibacterial activity against Streptococcus pneumoniae Q19 (pen s); method in brief: as §1
[5] = system: Staphylococcus aureus; experiment: In vitro minimum inhibitory concentration required to produce antibacterial activity against Staphylococcus aureus 743 MRSA; method in brief: as §1
[6] = system: Escherichia coli; experiment: In vitro minimum inhibitory concentration required to produce antibacterial activity against Escherichia coli 25922; method in brief: as §1
[7] = system: Streptococcus pneumoniae; experiment: In vitro minimum inhibitory concentration required to produce antibacterial activity against Streptococcus pneumoniae 1/37(pen r); method in brief: as §1
[8] = system: Pseudomonas aeruginosa; experiment: In vitro minimum inhibitory concentration required to produce antibacterial activity against Pseudomonas aeruginosa ATCC 27853; method in brief: as §1
[9] = system: Citrobacter freundii; experiment: In vitro minimum inhibitory concentration required to produce antibacterial activity against Citrobacter freundii 902; method in brief: as §1

Structure (SMILES)	MIC [1] [µg/mL]	MIC [2] [µg/mL]	MIC [3] [µg/mL]	MIC [4] [µg/mL]	MIC [5] [µg/mL]	MIC [6] [µg/mL]	MIC [7] [µg/mL]	MIC [8] [µg/mL]	MIC [9] [µg/mL]
COc1cccc(N2CC/C(=C\C3=C(C(=O)O)N4C(=O)[C@@H](NC(=O)/C(=N\O)c5csc(N)n5)[C@H]4SC3)C2=O)c1	1 (≈ 1.75 µM)	1 (≈ 1.75 µM)	0.5 (≈ 0.876 µM)	≤ 0.06	8 (≈ 14 µM)	0.5 (≈ 0.876 µM)	0.5 (≈ 0.876 µM)	> 32	0.5 (≈ 0.876 µM)
Nc1nc(/C(=N/O)C(=O)N[C@@H]2C(=O)N3C(C(=O)O)=C(/C=C4\CCN(Cc5nn[nH]n5)C4=O)CS[C@H]23)cs1	8 (≈ 14.6 µM)	16 (≈ 29.3 µM)	16 (≈ 29.3 µM)	0.12 (≈ 0.22 µM)	32 (≈ 58.5 µM)	0.25 (≈ 0.457 µM)	2 (≈ 3.66 µM)	> 32	2 (≈ 3.66 µM)
Nc1nc(/C(=N/O)C(=O)N[C@@H]2C(=O)N3C(C(=O)O)=C(/C=C4\CCCN(c5ccccc5)C4=O)CS[C@H]23)cs1	2 (≈ 3.61 µM)	4 (≈ 7.21 µM)	8 (≈ 14.4 µM)	0.12 (≈ 0.216 µM)	32 (≈ 57.7 µM)	1 (≈ 1.8 µM)	4 (≈ 7.21 µM)	> 32	1 (≈ 1.8 µM)
Nc1nc(/C(=N/O)C(=O)N[C@@H]2C(=O)N3C(C(=O)O)=C(/C=C4/CCN(C5CC5)C4=O)CS[C@H]23)cs1	1 (≈ 1.98 µM)	1 (≈ 1.98 µM)	16 (≈ 31.7 µM)	0.25 (≈ 0.495 µM)	16 (≈ 31.7 µM)	0.5 (≈ 0.991 µM)	2 (≈ 3.96 µM)	> 32	0.5 (≈ 0.991 µM)
C=CCN1CC/C(=C\C2=C(C(=O)O)N3C(=O)[C@@H](NC(=O)/C(=N\O)c4csc(N)n4)[C@H]3SC2)C1=O	1 (≈ 1.98 µM)	0.25 (≈ 0.495 µM)	1 (≈ 1.98 µM)	≤ 0.06	16 (≈ 31.7 µM)	≤ 0.06	1 (≈ 1.98 µM)	16 (≈ 31.7 µM)	≤ 0.06
Nc1nc(/C(=N/O)C(=O)N[C@@H]2C(=O)N3C(C(=O)O)=C(/C=C4\CCN(c5ccc(O)c(O)c5)C4=O)CS[C@H]23)cs1	2 (≈ 3.49 µM)	0.25 (≈ 0.437 µM)	0.5 (≈ 0.873 µM)	≤ 0.06	16 (≈ 27.9 µM)	0.25 (≈ 0.437 µM)	2 (≈ 3.49 µM)	32 (≈ 55.9 µM)	0.12 (≈ 0.21 µM)
Nc1nc(/C(=N/OC2CCCC2)C(=O)N[C@@H]2C(=O)N3C(C(=O)O)=C(/C=C4\CCN(CC(F)(F)F)C4=O)CS[C@H]23)cs1	4 (≈ 6.51 µM)	4 (≈ 6.51 µM)	8 (≈ 13 µM)	≤ 0.06	8 (≈ 13 µM)	2 (≈ 3.25 µM)	1 (≈ 1.63 µM)	8 (≈ 13 µM)	4 (≈ 6.51 µM)
Nc1nc(/C(=N/O)C(=O)N[C@@H]2C(=O)N3C(C(=O)O)=C(/C=C4\CCN(c5ccccc5)C4=O)CS[C@H]23)cs1	0.5 (≈ 0.925 µM)	0.5 (≈ 0.925 µM)	0.25 (≈ 0.462 µM)	0.06 (≈ 0.111 µM)	8 (≈ 14.8 µM)	0.25 (≈ 0.462 µM)	2 (≈ 3.7 µM)	16 (≈ 29.6 µM)	0.25 (≈ 0.462 µM)
Nc1nc(/C(=N/O)C(=O)N[C@@H]2C(=O)N3C(C(=O)O)=C(/C=C4\CCNC4=O)CS[C@H]23)cs1	1 (≈ 2.15 µM)	0.5 (≈ 1.08 µM)	2 (≈ 4.31 µM)	0.06 (≈ 0.129 µM)	8 (≈ 17.2 µM)	≤ 0.06	2 (≈ 4.31 µM)	> 16	0.5 (≈ 1.08 µM)
C=CCO/N=C(\C(=O)N[C@@H]1C(=O)N2C(C(=O)O)=C(/C=C3\CCN(CC(F)(F)F)C3=O)CS[C@H]12)c1csc(N)n1	4 (≈ 6.82 µM)	4 (≈ 6.82 µM)	32 (≈ 54.6 µM)	≤ 0.06	4 (≈ 6.82 µM)	1 (≈ 1.7 µM)	0.5 (≈ 0.852 µM)	8 (≈ 13.6 µM)	2 (≈ 3.41 µM)
